An excerpt weighted towards active compounds, which were near 2.3% of everything screened.
TRPC6 inhibitor = blocks the mouse TRPC6 cation channel | Q61143 | actives 1.1% (n = 310,000) | B-score at 10 µM | HEK293-TRPC6, membrane potential dye, ACh-evoked depolarization; hits give low values;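 active = B-score under library mean minus 3 SD, initial fluorescence not abnormally high, positive integrated signal ratio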;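 note: B-score derived from integrated fluorescence ratio over the kinetic read; more negative B-score means stronger inhibition of depolarization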
TRPC4 act = activators of mouse TRPC4 channel. Q9QUQ5. B-score at 10 µM. actives 0.49% (n = 310,000). HEK293 TRPC4beta/mu-opioid, Fluo4 calcium fluorescence; hits give high values;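 active = B-score above 5 SD of library B-scores, and initial fluorescence ratio not above library mean plus 5 SD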;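 note: positive B-score marks a calcium rise read as TRPC4 activation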
Target sequence (Q9QUQ5 whole entry, looked up): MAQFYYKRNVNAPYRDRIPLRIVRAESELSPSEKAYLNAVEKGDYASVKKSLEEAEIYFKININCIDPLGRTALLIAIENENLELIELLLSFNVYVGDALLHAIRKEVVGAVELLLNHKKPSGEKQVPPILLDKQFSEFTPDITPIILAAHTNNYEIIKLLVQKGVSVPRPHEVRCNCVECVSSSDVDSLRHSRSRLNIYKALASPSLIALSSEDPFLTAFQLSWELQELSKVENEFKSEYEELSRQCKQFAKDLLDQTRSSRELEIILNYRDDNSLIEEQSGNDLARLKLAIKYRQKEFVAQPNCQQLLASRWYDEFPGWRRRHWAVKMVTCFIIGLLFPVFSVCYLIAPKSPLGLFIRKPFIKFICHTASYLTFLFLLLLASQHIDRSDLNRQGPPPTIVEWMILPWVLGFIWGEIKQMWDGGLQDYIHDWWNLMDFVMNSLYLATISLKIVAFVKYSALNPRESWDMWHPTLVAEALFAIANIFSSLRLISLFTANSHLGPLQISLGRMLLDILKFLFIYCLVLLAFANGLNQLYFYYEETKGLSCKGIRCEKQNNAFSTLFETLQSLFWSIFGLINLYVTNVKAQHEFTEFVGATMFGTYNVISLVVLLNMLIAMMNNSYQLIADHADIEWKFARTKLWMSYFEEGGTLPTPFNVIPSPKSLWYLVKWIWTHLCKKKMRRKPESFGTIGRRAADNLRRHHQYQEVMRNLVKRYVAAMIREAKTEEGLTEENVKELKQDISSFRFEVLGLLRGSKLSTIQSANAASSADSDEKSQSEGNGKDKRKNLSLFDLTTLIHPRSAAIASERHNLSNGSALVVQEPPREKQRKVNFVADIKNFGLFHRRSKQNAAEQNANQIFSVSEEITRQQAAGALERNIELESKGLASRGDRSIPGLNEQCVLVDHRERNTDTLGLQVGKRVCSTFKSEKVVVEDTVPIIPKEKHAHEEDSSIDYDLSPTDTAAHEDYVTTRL
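System: HEK293 cells stably co-expressing mouse TRPC4beta and mu-opioid receptor; Schedule: Fluo4 dye loading 45 min at room temperature, 110 s recording; Detection: Fluo4 fluorescence, kinetic; Evaluation: B-scored integrated calcium fluorescence ratio; Controls: buffer (low) and maximal DAMGO (high).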
TRPC6 act = activators of mouse TRPC6 channel; AID 2550; actives 0.13% (n = 310,000); HEK293-TRPC6 membrane potential dye fluorescence; hits give high values; B-score at 10 µM;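 active = B-score of the integrated fluorescence ratio above library mean plus 3 SD, and starting fluorescence ratio within library mean plus 5 SD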;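 note: higher score means more depolarization so channel activation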
TRPC4 potent = allosteric potentiators of mouse TRPC4 channel; Q9QUQ5; HEK293 TRPC4beta/mu-opioid, DAMGO EC20, Fluo-4 Ca2+ flux; hits give high values; B-score at 10 µM; actives 0.42% (n = 310,000); AID 2227;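 active = B-score of calcium response area above 5 SD of library B-scores, with initial fluorescence ratio within 5 SD of library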;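 note: B-score of integrated fluorescence ratio over time as area under calcium response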
TRPC4 block = inhibitors of mouse TRPC4 channel | Q9QUQ5 | HEK293 TRPC4beta/mu-opioid, DAMGO-evoked Fluo4 calcium flux; hits give low values | B-score at 10 µM | actives 0.39% (n = 300,000) | AID 2247;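 active = B-score over 3 SD under the library average, no early fluorescence shift, positive overall ratio signal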
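Material: HEK293 cells with stable TRPC4beta plus mu-opioid receptor expression; probe or stimulus: DAMGO in two steps, submaximal then maximal; technique: Fluo4 calcium fluorescence by kinetic imaging, 5 s 1 Hz baseline; measure: integrated fluorescence ratio relative to baseline, converted to per-well B score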
* hit, by the source's call; i = inactive; / = no result shown.

SMILES	TRPC6 inhibitor	TRPC4 act	TRPC6 act	TRPC4 potent	TRPC4 block
COc1ccc(OC)c(CCNC(=O)CCCC(=O)n2ncc3cc(C)ccc32)c1	i	i	i	i	i
CCSc1nc(N)c2c3c(sc2n1)CN(C)CC3	-5.3*	i	i	i	i
CCN1CCN(Cc2c(C)[nH]c3ccc(OC)cc3c2=O)CC1	i	i	i	15*	i
CC1CC(O)C(C)CN1 (centres undefined)	i	i	i	i	i
COc1ccc(NC(=O)C2CCCN2C(=O)NC2CCCCC2)cc1 (centres undefined)	i	i	i	i	i
O=C(c1cc2ccccc2o1)N(C1CC1)C1(C(=O)Nc2ccccc2)CCCC1	i	i	i	i	i
Cc1ncoc1C(=O)N1CCCC(N2CCN(c3cccc(C(F)(F)F)c3)CC2)C1 (centres undefined)	i	i	i	i	i
COCCN(C(=O)CSc1nc2ccc(Cl)cc2[nH]1)c1c(N)n(Cc2ccccc2)c(=O)[nH]c1=O	i	i	i	i	-5*
N#Cc1cccc(C(=O)Nc2cccc(S(=O)(=O)N3CCCC3)c2)c1	i	i	i	i	i
O=C1COc2ccc(N3C(=O)C=CC3=O)cc2N1	i	i	i	i	-7*
CCc1cc(=O)oc2cc(C)cc(OCC(=O)NC3CC3)c12	i	i	i	i	i
Cc1ccc(S(=O)(=O)NC(C(=O)Oc2cc3oc(=O)cc(C)c3cc2Cl)C(C)C)cc1 (centres undefined)	i	i	i	15*	i
CC(C)CN(CC(C)C)c1nc(N)c(C#N)c(CC#N)c1C#N	i	i	i	i	-6*
CN(C)CC/C=C1/c2ccc(F)cc2Sc2ccc(Cl)cc21	-5.8*	i	i	i	i
COc1ccc(C2CC(c3ccccc3)Nc3nc(NC(=O)c4cccs4)nn32)cc1 (centres undefined)	i	i	i	i	-6*
COC(=O)c1cc(C(=O)c2ccc(C(C)(C)C)cc2)c[nH]1	i	i	i	10*	i
COc1ccc2ccccc2c1/C=N/NC(=O)c1cccc(Br)c1	i	i	i	i	i
CCCCN(CC)CCCNC(=O)CN1C(=O)CSc2ccc(S(=O)(=O)N3CCOCC3)cc21	i	55*	i	i	i
Cc1ccc(S(=O)(=O)N2CCC(C(=O)OCC(=O)N(C)CC(=O)Nc3ccc(F)cc3)CC2)cc1C	i	i	i	79*	i
O=C(NC(C(=O)N/N=C/c1ccncc1)c1n[nH]c(=O)c2ccccc12)c1ccccc1 (centres undefined)	i	i	i	i	i
COc1ccc(C(=O)C2CCCN(Cc3cn[nH]c3-c3ccc(F)cc3)C2)cc1OC (centres undefined)	i	44*	i	i	i
O=C(NCC(O)c1ccccc1)c1ccc(Cl)c(S(=O)(=O)N2CCCC2)c1 (centres undefined)	i	i	i	i	i
Fc1ccc(Nc2ncnc3sc4c(c23)CCC4)cc1	i	i	i	66*	i
COC(=O)CCC(C)N1CCC(Oc2ccc(C(=O)NCc3ccccn3)cc2)CC1 (centres undefined)	i	i	i	i	i
Cc1ccc(C(=O)n2nc(C#N)c(C#N)c2N)cc1	i	i	i	i	i
SMILES	TRPC6 inhibitor	TRPC4 act	TRPC6 act	TRPC4 potent	TRPC4 block
CCN1CCN(c2c(Cl)cccc2NC(=O)c2cccs2)CC1	i	i	i	39*	i
O=C(Nc1cccc(Cl)c1)N1CCN(C/C=C/c2ccccc2)CC1	i	i	i	26*	i
COc1cccc(CN2CC(C(=O)NCCN3CCOC3=O)CCC2=O)c1 (centres undefined)	i	i	i	i	i
COC(=O)c1ccccc1NC(=O)CCC(=O)N1CC(C)Oc2ccc(C)cc21 (centres undefined)	i	i	i	i	-8*
COc1ccc(/C=N/Nc2nc3ccccc3s2)cc1O	i	i	i	16*	i
O=C(NCCc1ccccc1)c1ccc(CS(=O)Cc2ccc(Cl)cc2)o1 (centres undefined)	i	i	i	i	i
CCS(=O)(=O)c1nc(S(=O)(=O)c2ccc(C)cc2)c(N2CCN(C)CC2)s1	i	i	i	i	i
CCc1ccc(OCc2ccc(C(=O)NCc3ccccn3)o2)cc1	i	i	i	25*	i
CCOC(=O)C1(CC2CC2)CCN(Cc2cn[nH]c2-c2ccccc2)CC1	i	48*	i	i	-8*
Cc1nc(N2CCN(c3ccccn3)CC2)c2c(C)c(C(=O)N3CCN(c4ccc(F)cc4)CC3)sc2n1	i	i	i	i	-10*
C/C(=N\Nc1ccc(F)cc1F)c1cccs1	i	i	i	i	i
CSc1nsc(SCC(=O)Nc2ccc(F)cc2F)n1	i	i	i	i	i
N#C/C(=C/c1cccn1-c1cccc(C(=O)O)c1)c1ccc(Cl)cc1	i	i	i	i	-6*
CCOC(=O)C1(CCOc2ccccc2)CCN(Cc2ccc(NC(C)=O)cc2)CC1	i	83*	i	i	i
C=CCN(C)CC/C=C1\c2ccccc2CSc2ccccc21	i	i	i	i	-5*
CC1(c2ccc(OC(F)F)cc2)NC(=O)N(CC(=O)Nc2ccc(OC(F)F)cc2)C1=O (centres undefined)	i	54*	i	i	i
O=[N+]([O-])c1cc(Cl)ccc1N1CCCCC1	i	i	i	i	i
c1ccc(Nc2ncnc3sc4c(c23)CCC4)cc1	i	216*	i	i	i
CC(C)c1cc(-c2cc(C(=O)NCc3ccccc3)on2)nc(NCC2CC2)n1	i	i	i	10*	i
CC(C)CN(C(=O)C1CC1)c1c(N)n(Cc2ccccc2)c(=O)[nH]c1=O	i	i	i	31*	i
CCN(CC)CC#CCC(O)(c1ccccc1)c1ccccc1	i	i	i	i	i
O=C(c1cnn2c(C(F)F)cc(-c3ccccc3)nc12)N1CCN(Cc2ccc3c(c2)OCO3)CC1	i	i	i	i	i
NN=C1c2cc([N+](=O)[O-])ccc2-c2ccc([N+](=O)[O-])cc21	i	i	i	18*	i
CC(C)(C)NC(=O)C(=O)NN=C1CCCCCCCCCCC1	i	i	i	i	i
CCOc1cc(CNCc2cccs2)ccc1OCC(=O)NC(C)(C)C	i	i	i	i	-6*
COC(=O)c1c(NC(=O)C(C)(C)C)sc2c1CCN(Cc1ccccc1)C2	i	i	i	i	i
